Test results as given in ChEMBL document CHEMBL2157880, “Synthesis, antimycobacterial and antibacterial activity of ciprofloxacin derivatives containing a N-substituted benzyl moiety” (2012).
≈ marks a conversion by molar mass, not a printed value.

Assays:
Assay type in all cases: functional
[1] = test system: Enterococcus faecium; experiment: Antibacterial activity against Enterococcus faecium 10-9 after 18 to 24 hrs by NCCLS method
Summary of the method: (§1)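 Standard NCCLS (M100-S11) MIC testing against Gram-positive and Gram-negative strains. Plates were incubated at 35 °C for 18–24 h. The MIC was read as the lowest concentration giving complete inhibition of visible bacterial growth.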

[2] = test system: Klebsiella pneumoniae; experiment: Antibacterial activity against Klebsiella pneumoniae 10-3 after 18 to 24 hrs by NCCLS method; summary of the method: as §1
[3] = test system: Staphylococcus aureus; experiment: Antibacterial activity against methicillin-sensitive Staphylococcus aureus 10-13 after 18 to 24 hrs by NCCLS method; summary of the method: as §1
[4] = test system: Escherichia coli; experiment: Antibacterial activity against extended spectrum beta-lactamases producing Escherichia coli 10-2 after 18 to 24 hrs by NCCLS method; summary of the method: as §1
[5] = test system: Staphylococcus epidermidis; experiment: Antibacterial activity against methicillin-resistant Staphylococcus epidermidis 10-10 after 18 to 24 hrs by NCCLS method
Summary of the method: (§2)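 Incubated at 35 °C for 18–24 h under NCCLS (M100-S11) standards. MIC was read as the lowest concentration giving complete inhibition of visible bacterial growth.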

[6] = test system: Enterococcus faecalis; experiment: Antibacterial activity against Enterococcus faecalis 10-7 after 18 to 24 hrs by NCCLS method; summary of the method: as §1
[7] = test system: Escherichia coli; experiment: Antibacterial activity against extended spectrum beta-lactamases producing Escherichia coli 10-4 after 18 to 24 hrs by NCCLS method; summary of the method: as §1
[8] = test system: Escherichia coli; experiment: Antibacterial activity against Escherichia coli ATCC 25922 after 18 to 24 hrs by NCCLS method; summary of the method: as §1
[9] = test system: Pseudomonas aeruginosa; experiment: Antibacterial activity against Pseudomonas aeruginosa 10-20 after 18 to 24 hrs by NCCLS method; summary of the method: as §1
[10] = test system: Escherichia coli; experiment: Antibacterial activity against Escherichia coli 10-3 after 18 to 24 hrs by NCCLS method; summary of the method: as §1
[11] = test system: Klebsiella pneumoniae; experiment: Antibacterial activity against extended spectrum beta-lactamases producing Klebsiella pneumoniae 10-2 after 18 to 24 hrs by NCCLS method; summary of the method: as §1
[12] = test system: Klebsiella pneumoniae; experiment: Antibacterial activity against extended spectrum beta-lactamases producing Klebsiella pneumoniae 10-1 after 18 to 24 hrs by NCCLS method; summary of the method: as §1
[13] = test system: Klebsiella pneumoniae; experiment: Antibacterial activity against Klebsiella pneumoniae 10-2 after 18 to 24 hrs by NCCLS method; summary of the method: as §1
[14] = test system: Staphylococcus aureus; experiment: Antibacterial activity against methicillin-resistant Staphylococcus aureus 10-13 after 18 to 24 hrs by NCCLS method; summary of the method: as §2
[15] = test system: Pseudomonas aeruginosa; experiment: Antibacterial activity against Pseudomonas aeruginosa 10-12 after 18 to 24 hrs by NCCLS method; summary of the method: as §1
[16] = test system: Staphylococcus aureus; experiment: Antibacterial activity against methicillin-resistant Staphylococcus aureus 10-11 after 18 to 24 hrs by NCCLS method; summary of the method: as §2
[17] = test system: Staphylococcus aureus; experiment: Antibacterial activity against methicillin-resistant Staphylococcus aureus 10-15 after 18 to 24 hrs by NCCLS method; summary of the method: as §2
[18] = test system: Staphylococcus aureus; experiment: Antibacterial activity against methicillin-sensitive Staphylococcus aureus 10-11 after 18 to 24 hrs by NCCLS method; summary of the method: as §1
[19] = test system: Staphylococcus epidermidis; experiment: Antibacterial activity against methicillin-sensitive Staphylococcus epidermidis 10-15 after 18 to 24 hrs by NCCLS method; summary of the method: as §2
[20] = test system: Klebsiella pneumoniae; experiment: Antibacterial activity against Klebsiella pneumoniae 10-4 after 18 to 24 hrs by NCCLS method; summary of the method: as §1
[21] = test system: Klebsiella pneumoniae; experiment: Antibacterial activity against extended spectrum beta-lactamases producing Klebsiella pneumoniae 10-3 after 18 to 24 hrs by NCCLS method; summary of the method: as §1
[22] = test system: Escherichia coli; experiment: Antibacterial activity against Escherichia coli 10-2 after 18 to 24 hrs by NCCLS method; summary of the method: as §1
[23] = test system: Mycobacterium tuberculosis; experiment: Antimycobacterial activity against Mycobacterium tuberculosis H37Rv ATCC 27294 by microplate alamar blue assay
Summary of the method: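 Microplate Alamar Blue fluorescence assay on strain H37Rv ATCC 27294. MIC was the lowest concentration cutting fluorescence by ≥90% against the mean of replicate bacterium-only controls.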

[24] = test system: Staphylococcus aureus; experiment: Antibacterial activity against methicillin-sensitive Staphylococcus aureus 10-14 after 18 to 24 hrs by NCCLS method; summary of the method: as §1
[25] = test system: Staphylococcus epidermidis; experiment: Antibacterial activity against methicillin-resistant Staphylococcus epidermidis 10-13 after 18 to 24 hrs by NCCLS method; summary of the method: as §2
[26] = test system: Pseudomonas aeruginosa; experiment: Antibacterial activity against Pseudomonas aeruginosa 10-15 after 18 to 24 hrs by NCCLS method; summary of the method: as §1
[27] = test system: Enterococcus faecalis; experiment: Antibacterial activity against Enterococcus faecalis 10-5 after 18 to 24 hrs by NCCLS method; summary of the method: as §1
[28] = test system: Pseudomonas aeruginosa; experiment: Antibacterial activity against Pseudomonas aeruginosa 10-5 after 18 to 24 hrs by NCCLS method; summary of the method: as §1
[29] = test system: Streptococcus pneumoniae; experiment: Antibacterial activity against Streptococcus pneumoniae 10-1 after 18 to 24 hrs by NCCLS method; summary of the method: as §1
[30] = test system: Pseudomonas aeruginosa; experiment: Antibacterial activity against Pseudomonas aeruginosa 10-18 after 18 to 24 hrs by NCCLS method; summary of the method: as §1
[31] = test system: Staphylococcus epidermidis; experiment: Antibacterial activity against methicillin-sensitive Staphylococcus epidermidis 10-11 after 18 to 24 hrs by NCCLS method; summary of the method: as §1
[32] = test system: Enterococcus faecalis; experiment: Antibacterial activity against Enterococcus faecalis 10-6 after 18 to 24 hrs by NCCLS method; summary of the method: as §1
[33] = test system: Streptococcus pneumoniae; experiment: Antibacterial activity against Streptococcus pneumoniae 10-6 after 18 to 24 hrs by NCCLS method; summary of the method: as §1
[34] = test system: Enterococcus faecium; experiment: Antibacterial activity against Enterococcus faecium 10-6 after 18 to 24 hrs by NCCLS method; summary of the method: as §1
[35] = test system: Staphylococcus aureus; experiment: Antibacterial activity against Staphylococcus aureus ATCC 2592 after 18 to 24 hrs by NCCLS method; summary of the method: as §1
[36] = test system: Pseudomonas aeruginosa; experiment: Antibacterial activity against Pseudomonas aeruginosa 10-9 after 18 to 24 hrs by NCCLS method; summary of the method: as §1
[37] = test system: Escherichia coli; experiment: Antibacterial activity against Escherichia coli 10-1 after 18 to 24 hrs by NCCLS method; summary of the method: as §1
[38] = test system: Escherichia coli; experiment: Antibacterial activity against extended spectrum beta-lactamases producing Escherichia coli 10-3 after 18 to 24 hrs by NCCLS method; summary of the method: as §1

SMILES: COc1ccc(CN2CCN(c3cc4c(cc3F)c(=O)c(C(=O)O)cn4C3CC3)CC2)c(OC)c1OC
- MIC [1]: 32 µg/mL (≈ 62.6 µM)
- MIC [2]: 16 µg/mL (≈ 31.3 µM)
- MIC [3]: 0.25 µg/mL (≈ 0.489 µM)
- MIC [4]: > 128 µg/mL
- MIC [5]: 64 µg/mL (≈ 125 µM)
- MIC [6]: 64 µg/mL (≈ 125 µM)
- MIC [7]: 64 µg/mL (≈ 125 µM)
- MIC [8]: 0.5 µg/mL (≈ 0.977 µM)
- MIC [9]: 32 µg/mL (≈ 62.6 µM)
- MIC [10]: 64 µg/mL (≈ 125 µM)
- MIC [11]: > 128 µg/mL
- MIC [12]: > 128 µg/mL
- MIC [13]: > 128 µg/mL
- MIC [14]: 64 µg/mL (≈ 125 µM)
- MIC [15]: 64 µg/mL (≈ 125 µM)
- MIC [16]: 16 µg/mL (≈ 31.3 µM)
- MIC [17]: 16 µg/mL (≈ 31.3 µM)
- MIC [18]: 0.125 µg/mL (≈ 0.244 µM)
- MIC [19]: 16 µg/mL (≈ 31.3 µM)
- MIC [20]: > 128 µg/mL
- MIC [21]: > 128 µg/mL
- MIC [22]: 16 µg/mL (≈ 31.3 µM)
- MIC [23]: 16 µg/mL (≈ 31.3 µM)
- MIC [24]: 0.125 µg/mL (≈ 0.244 µM)
- MIC [25]: 64 µg/mL (≈ 125 µM)
- MIC [26]: 32 µg/mL (≈ 62.6 µM)
- MIC [27]: 16 µg/mL (≈ 31.3 µM)
- MIC [28]: 32 µg/mL (≈ 62.6 µM)
- MIC [29]: 8 µg/mL (≈ 15.6 µM)
- MIC [30]: 64 µg/mL (≈ 125 µM)
- MIC [31]: 0.25 µg/mL (≈ 0.489 µM)
- MIC [32]: > 128 µg/mL
- MIC [33]: 64 µg/mL (≈ 125 µM)
- MIC [34]: 8 µg/mL (≈ 15.6 µM)
- MIC [35]: 0.5 µg/mL (≈ 0.977 µM)
- MIC [36]: 32 µg/mL (≈ 62.6 µM)
- MIC [37]: > 128 µg/mL
- MIC [38]: > 128 µg/mL

SMILES: COc1cc(CN2CCN(c3cc4c(cc3F)c(=O)c(C(=O)O)cn4C3CC3)CC2)cc(OC)c1OC
- MIC [1]: 32 µg/mL (≈ 62.6 µM)
- MIC [2]: 32 µg/mL (≈ 62.6 µM)
- MIC [3]: 0.5 µg/mL (≈ 0.977 µM)
- MIC [4]: > 128 µg/mL
- MIC [5]: 32 µg/mL (≈ 62.6 µM)
- MIC [6]: 64 µg/mL (≈ 125 µM)
- MIC [7]: > 128 µg/mL
- MIC [8]: 1 µg/mL (≈ 1.95 µM)
- MIC [9]: 64 µg/mL (≈ 125 µM)
- MIC [10]: > 128 µg/mL
- MIC [11]: > 128 µg/mL
- MIC [12]: > 128 µg/mL
- MIC [13]: > 128 µg/mL
- MIC [14]: 128 µg/mL (≈ 250 µM)
- MIC [15]: 32 µg/mL (≈ 62.6 µM)
- MIC [16]: 64 µg/mL (≈ 125 µM)
- MIC [17]: 32 µg/mL (≈ 62.6 µM)
- MIC [18]: 0.25 µg/mL (≈ 0.489 µM)
- MIC [19]: 32 µg/mL (≈ 62.6 µM)
- MIC [20]: > 128 µg/mL
- MIC [21]: > 128 µg/mL
- MIC [22]: 32 µg/mL (≈ 62.6 µM)
- MIC [23]: 32 µg/mL (≈ 62.6 µM)
- MIC [24]: 0.25 µg/mL (≈ 0.489 µM)
- MIC [25]: 32 µg/mL (≈ 62.6 µM)
- MIC [26]: 64 µg/mL (≈ 125 µM)
- MIC [27]: 8 µg/mL (≈ 15.6 µM)
- MIC [28]: 32 µg/mL (≈ 62.6 µM)
- MIC [29]: 4 µg/mL (≈ 7.82 µM)
- MIC [30]: 128 µg/mL (≈ 250 µM)
- MIC [31]: 0.5 µg/mL (≈ 0.977 µM)
- MIC [32]: 64 µg/mL (≈ 125 µM)
- MIC [33]: 64 µg/mL (≈ 125 µM)
- MIC [34]: 4 µg/mL (≈ 7.82 µM)
- MIC [35]: 0.25 µg/mL (≈ 0.489 µM)
- MIC [36]: 32 µg/mL (≈ 62.6 µM)
- MIC [37]: > 128 µg/mL
- MIC [38]: > 128 µg/mL
